The record followed here is ChEMBL document CHEMBL3102710, “Design, synthesis, and evaluation of fimbrolide-nitric oxide donor hybrids as antimicrobial agents” (J Med Chem, 2013).

Data set [1] in a line: Induction of nitric oxide release in PBS buffer supplemented with L-cysteine, xanthine, xanthine oxidase assessed as nitrite release at 250 to 500 uM after 1 hr by Griess assay. In kind it is physicochemical. In outline:
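Total NO release was quantified as nitrite with Griess reagent, which detects nitrite at ≥1 μM. Because of that limit, compounds were added at 250 μM and 500 μM.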

The subject of data set [2] is Pseudomonas aeruginosa. The experiment in a line: Antibacterial activity against Pseudomonas aeruginosa PAO1 MH602 harboring lasB promoter fused with GFP-ASV assessed as growth inhibition at 88 uM measured every 30 mins by GFP-ASV reporter gene assay. In kind it is organism-based. Conditions: pseudomonas aeruginosa, in vivo, 0.5 h, 88 µM. The method in brief: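 Cell growth of the PAO1 PlasB::gfp(ASV) reporter strain tracked as OD600 every half hour during compound incubation, alongside GFP readings. Growth is compared against the untreated control.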
A general note: A reporter such as luciferase makes a cellular process visible.

Data set [3] in a line: Inhibition of quorum sensing system in Pseudomonas aeruginosa PAO1 MH602 harboring lasB promoter fused with GFP-ASV assessed as reduction in GFP-ASV reporter protein expression measured every 30 mins. The method in brief: (§1)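 P. aeruginosa PAO1 carrying a PlasB::gfp(ASV) fusion plasmid, which makes its own AHL signals, incubated with compounds at 88.8, 29.6, 9.9, 3.3 or 1.0 μM. GFP fluorescence (RFU) read every half hour. Percent QS inhibition is the percent RFU difference between sample and untreated control, taken at the time point when control fluorescence peaks.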

Data set [4] in a line: Inhibition of quorum sensing system in Pseudomonas aeruginosa PAO1 MH602 harboring lasB promoter fused with GFP-ASV assessed as reduction in GFP-ASV reporter protein expression at 3.2 uM measured every 30 mins relative to control. The method in brief:
as §1

Data set [5] is described as follows: Inhibition of quorum sensing system in Pseudomonas aeruginosa PAO1 MH602 harboring lasB promoter fused with GFP-ASV assessed as reduction in GFP-ASV reporter protein expression at 9.8 uM measured every 30 mins relative to control. In outline:
as §1

Data set [6] is described as follows: Inhibition of quorum sensing system in Pseudomonas aeruginosa PAO1 MH602 harboring lasB promoter fused with GFP-ASV assessed as reduction in GFP-ASV reporter protein expression at 29 uM measured every 30 mins relative to control. In outline:
as §1

A short description of data set [7]: Inhibition of quorum sensing system in Pseudomonas aeruginosa PAO1 MH602 harboring lasB promoter fused with GFP-ASV assessed as reduction in GFP-ASV reporter protein expression at 88 uM measured every 30 mins relative to control. In outline: as §1
Data set [8] in a line: Inhibition of quorum sensing system in Pseudomonas aeruginosa PAO1 MH602 harboring lasB promoter fused with GFP-ASV assessed as reduction in GFP-ASV reporter protein expression at 266 uM measured every 30 mins relative to control.
Data set [9] has as its system Pseudomonas aeruginosa. The experiment in a line: Antibacterial activity against Pseudomonas aeruginosa assessed as growth inhibition at 500 uM after 2 hrs by GFP reporter gene assay. In kind it is organism-based. Conditions: in vivo.
Data set [10] has as its system Pseudomonas aeruginosa. The experiment in a line: Induction of nitric oxide-dependent nirS gene expression in Pseudomonas aeruginosa at 500 uM incubated for 2 hrs under dark condition by GFP reporter gene assay relative to untreated control. Format: functional.
The test system of data set [11] is Pseudomonas aeruginosa. The experiment in a line: Antibacterial activity against Pseudomonas aeruginosa PAO1 assessed as inhibition of biofilm formation at 150 uM after 6 hrs by crystal violet staining assay relative to control. Format: functional.

Each structure is given as a SMILES string. The source made the active and inactive calls. Unless noted, no cut-off for these calls is given here.

The inhibition is how much of the control response was suppressed. Turning to `CCCC(SC(=O)CCCCCO[N+](=O)[O-])C1=CC(=C(Br)Br)OC1=O` (stereo unspecified), the Activity entry in data set [1] was “Active”; in data set [2] it was “Non-toxic”. Moreover, the inhibition result in [3] was “Dose-dependent effect”; in data set [7], 10.1%; in data set [8] it was 47.8%. Further, the inhibition result in data set [4], in data set [5] and in data set [6] was “inactive” throughout.
In the case of `CCCC(OC(=O)CCCCCCCCCCO[N+](=O)[O-])C1=CC(=C(Br)Br)OC1=O` (stereo unspecified), the results for the Activity entry in [9], in data set [1] and in data set [2] were “Non-toxic”, “Active” and “Non-toxic”, respectively. In [10], the outcome was inactive. Moreover, the inhibition result in data set [3] was “Dose-dependent effect”; in data set [6], 6.2%; in [7], 21.8%; in [8] it was 54.8%. The inhibition result in data set [4] and in [5] was “inactive” in each case.
Consider `CCCCCCCCCCCC(OC(=O)CCC(=O)N1CCN(/[N+]([O-])=N/OC)CC1)C1=CC(=C(Br)Br)OC1=O` (stereo unspecified), for which, in data set [2], the Activity result was “Non-toxic”. In addition, the results for the inhibition entry in data set [3], in data set [7] and in data set [8] were “Dose-dependent effect”, 6% and 41.9%, respectively. The inhibition result in data set [4], in [5], in data set [6] and in data set [11] was “inactive” each time.
Regarding `CCCC(OC(=O)CCCCCO[N+](=O)[O-])C1=CC(=C(Br)Br)OC1=O` (stereo unspecified), the Activity result in data set [9] and in [2] was “Non-toxic” each time. Further, the result in [10] was inactive. The inhibition entry was “Dose-dependent effect” in [3], 7.9% in [6], 18.8% in data set [7] and 54.1% in [8]. Further, the inhibition entry in data set [4] and in [5] was “inactive” each time.
Consider `CCCC(O)C1=CC(=C(Br)Br)OC1=O` (stereo unspecified), for which the Activity entry in data set [2] was “Non-toxic”. Further, the inhibition result in data set [3] was “Dose-dependent effect”; in data set [5], 16.7%; in [6], 37%; in data set [7], 62.9%; in data set [8], 85.8%. Further, in data set [4], the inhibition entry was “inactive”.
For `CCCCC1=C(Br)/C(=C/Br)OC1=O`, the Activity entry in [2] is given as “Non-toxic”. Besides, the inhibition result in data set [3] was “Dose-dependent effect”; in [6] it was 5.9%; in [7], 39.9%; in data set [8], 75.8%. Also, the inhibition result in data set [4] and in data set [5] was “inactive” in each case.
As for `CCCCCCC(O[N+](=O)[O-])C1=CC(=C(Br)Br)OC1=O` (stereo unspecified), the Activity entry in data set [9] and in data set [2] was “Non-toxic” throughout. Moreover, the result in [10] was inactive. Besides, the inhibition result was “Dose-dependent effect” in data set [3], 9.5% in [6], 29.9% in [7] and 65.7% in data set [8]. For the same compound, the inhibition result in [4] and in [5] was “inactive” in each case.
Turning to `CCCC(S)C1=CC(=C(Br)Br)OC1=O` (stereo unspecified), in data set [2], the Activity entry is “Non-toxic”. Also, the inhibition result is “Dose-dependent effect” in data set [3]; 1.5% in data set [5]; 4.3% in data set [6]; 17.9% in data set [7]; 50.5% in data set [8]. Moreover, the inhibition result in data set [4] is “inactive”.
With `CCCCCC(OC(=O)CC(=O)N1CCN(/[N+]([O-])=N/OC)CC1)C1=CC(=C(Br)Br)OC1=O` (stereo unspecified), the Activity entry in data set [2] is “Non-toxic”. Also, the inhibition result in data set [3] was “Dose-dependent effect”; in data set [5], 9.5%; in [6] it was 23.7%; in data set [7] it was 41.5%; in [8], 62.9%. Further, the inhibition entry in data set [4] and in [11] was “inactive” in each case.
On to `CCCC(OC(=O)CCCO[N+](=O)[O-])C1=CC(=C(Br)Br)OC1=O` (stereo unspecified), for which the Activity entry is “Non-toxic” in data set [9], 1 µM in data set [1] and “Non-toxic” in data set [2]. For the same compound, the result in [10] was inactive. Also, the inhibition result in [3] is “Dose-dependent effect”; in data set [5], 8%; in [6], 12.3%; in data set [7], 28.6%; in [8], 55.8%. Also, the inhibition result in data set [4] was “inactive”.
On to `CCCC(OC(=O)CCO[N+](=O)[O-])C1=CC(=C(Br)Br)OC1=O` (stereo unspecified), for which the Activity entry in data set [9] and in data set [2] was “Non-toxic” in each case. For the same compound, the outcome in data set [10] was inactive. Besides, the inhibition result was “Dose-dependent effect” in data set [3]; 12.5% in data set [5]; 43.1% in [6]; 62.8% in data set [7]; 80.6% in data set [8]. Moreover, in data set [4], the inhibition entry is “inactive”.
For `O=[N+]([O-])O[C@H]1CO[C@H]2[C@@H]1OC[C@H]2O[N+](=O)[O-]` [ISOSORBIDE DINITRATE], the Activity entry in data set [9] is “Non-toxic”; in data set [1] it was 4 µM. In addition, the outcome in data set [10] was inactive.
As to `CCCC(OC(=O)CCCCCCCO[N+](=O)[O-])C1=CC(=C(Br)Br)OC1=O` (stereo unspecified), the Activity result was “Non-toxic” in data set [9], 1 µM in data set [1] and “Non-toxic” in data set [2]. For the same compound, the outcome in [10] was inactive. Further, the inhibition entry in data set [3] is “Dose-dependent effect”; in [7], 12.9%; in [8] it was 40.6%. The inhibition result in data set [4], in data set [5] and in data set [6] was “inactive” each time.
Turning to `CCCC(OC(=O)CO/N=[N+](\[O-])N(CC)CC)C1=CC(=C(Br)Br)OC1=O` (stereo unspecified), the Activity result in data set [2] was “Non-toxic”. In addition, the inhibition entry in data set [3] is “Dose-dependent effect”; in [5] it was 6.2%; in data set [6] it was 30%; in [7], 52%; in data set [8], 74.8%. The inhibition entry in data set [4] and in data set [11] was “inactive” throughout.
Turning to `CCCC(SC(=O)CCO[N+](=O)[O-])C1=CC(=C(Br)Br)OC1=O` (stereo unspecified), the Activity result in data set [9] is “Non-toxic”; in data set [1] it was 1 µM; in data set [2], “Non-toxic”. Moreover, the “fold change (FC)” value in [10] is 2. Moreover, the inhibition entry is “Dose-dependent effect” in data set [3], 33.6% in data set [6], 51.5% in data set [7] and 72.3% in data set [8]. Also, the inhibition result in [4] and in data set [5] was “inactive” in each case.
Turning to `CCCCC1=CC(=C(Br)Br)OC1=O`, the Activity entry in data set [2] is recorded as “Non-toxic”. The inhibition result is “Dose-dependent effect” in [3], 17% in [6], 34.1% in [7] and 69.8% in data set [8]. Further, the inhibition result in data set [4] and in [5] was “inactive” throughout.
Regarding `CCCC(OC(=O)CCC(=O)N1CCN(/[N+]([O-])=N/OC)CC1)C1=CC(=C(Br)Br)OC1=O` (stereo unspecified), the Activity entry in data set [2] is recorded as “Non-toxic”. The inhibition result in data set [3] is “Dose-dependent effect”; in [5], 4.6%; in data set [6], 17.7%; in data set [7] it was 39.3%; in data set [8], 65.4%. The inhibition result in data set [4] and in data set [11] was “inactive” each time.
For the compound `CCCC(OC(=O)CO/N=[N+](\[O-])N1CCOCC1)C1=CC(=C(Br)Br)OC1=O` (stereo unspecified), the Activity result in data set [2] is recorded as “Non-toxic”. Moreover, the inhibition entry was “Dose-dependent effect” in data set [3], 15.9% in [6], 47.5% in data set [7] and 72.1% in data set [8]. Besides, the inhibition result in data set [4], in data set [5] and in data set [11] was “inactive” each time.
